Assay results as given in publication PMC11294631 (Nature Communications, 2024).
Read-outs that look alike come from different tables or passages of the source.

What was measured:
[1] = biological target: T1, SNAP-mGluR3 (Rattus norvegicus, UniProt P31422); assay: GIRK current, whole-cell patch clamp; format: cell-based; details: GIRK1-F137S co-expressed
[2] = biological target: T1, SNAP-mGluR3; assay: GIRK current, whole-cell patch clamp; format: cell-based
Summary of the method: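 Cells grown in DMEM with 10% FBS at 37 °C/5% CO2, seeded on poly-L-lysine-coated glass coverslips, and co-transfected (Lipofectamine 2000) with receptor, GIRK1-F137S homotetramer and tdTomato. Medium was switched at 6 h to 5 µM LY341495. Whole-cell voltage clamp at −60 mV 24–36 h post-transfection. Log EC50 of point mutants versus WT compared by extra sum-of-squares F-test.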

T1 sequence (P31422 23-879): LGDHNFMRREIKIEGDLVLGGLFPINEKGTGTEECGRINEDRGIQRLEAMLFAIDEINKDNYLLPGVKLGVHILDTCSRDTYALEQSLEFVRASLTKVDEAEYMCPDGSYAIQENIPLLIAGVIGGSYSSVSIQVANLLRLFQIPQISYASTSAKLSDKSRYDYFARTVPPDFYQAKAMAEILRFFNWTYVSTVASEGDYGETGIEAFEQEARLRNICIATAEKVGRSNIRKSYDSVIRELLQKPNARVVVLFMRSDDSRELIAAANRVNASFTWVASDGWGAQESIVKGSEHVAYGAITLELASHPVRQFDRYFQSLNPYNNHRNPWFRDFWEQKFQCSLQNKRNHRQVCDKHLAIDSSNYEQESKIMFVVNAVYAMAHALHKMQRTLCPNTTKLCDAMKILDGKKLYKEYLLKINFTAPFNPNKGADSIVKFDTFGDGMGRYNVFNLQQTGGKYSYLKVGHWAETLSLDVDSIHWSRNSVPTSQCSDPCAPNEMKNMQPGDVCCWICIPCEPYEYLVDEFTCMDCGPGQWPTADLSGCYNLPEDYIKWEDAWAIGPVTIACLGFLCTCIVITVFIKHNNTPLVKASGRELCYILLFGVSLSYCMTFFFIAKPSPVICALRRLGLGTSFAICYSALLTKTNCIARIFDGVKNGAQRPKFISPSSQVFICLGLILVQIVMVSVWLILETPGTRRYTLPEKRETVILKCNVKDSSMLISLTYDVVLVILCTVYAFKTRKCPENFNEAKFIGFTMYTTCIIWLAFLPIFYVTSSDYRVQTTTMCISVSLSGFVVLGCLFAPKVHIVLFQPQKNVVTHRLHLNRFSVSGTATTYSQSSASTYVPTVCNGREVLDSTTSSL

Compound | EC50 ([1]; orthosteric agonist) | further results
N[C@@H](CCC(=O)O)C(=O)O [glutamate] | All three agonists produced dose-dependent, reversible GIRK currents | –
N[C@@]1(C(=O)O)CO[C@H]2[C@H](C(=O)O)[C@H]21 [LY379268] | All three agonists produced dose-dependent, reversible GIRK currents | –
N[C@H](C(=O)O)C1[C@@H](C(=O)O)[C@@H]1C(=O)O (stereo partly shown) [DCG-IV] | – | EC50 ([1]; orthosteric partial agonist): All three agonists produced dose-dependent, reversible GIRK currents
COc1ccc(C(=O)O)cc1OC[C@H](C)COc1ccc(C(=O)CC(C)(C)C)c(O)c1C [VU6023326, (R)−3-(3-(4-(3,3-dimethylbutanoyl)−3-hydroxy-2-methylphenoxy)−2-methyl-propoxy)−4-methoxybenzoic acid] | – | EC50 [2]: 7.94 nM
